Measured values from ChEMBL document CHEMBL1122926, “Potential radiosensitizing agents. 7. 4(5)-Iodo-5(4)-nitroimidazole derivatives” (J Med Chem, 1985).
pEC50: −log10 of the molar value.

Key:
[1] = Evaluated for sensitizer enhancement ratio determined by dividing the D0 value from the control radiation survival curve by the […] from the radiation survival curve in the presence at a concentration of 0.5 mM.; assay type: functional
In short: (§1)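 Hypoxic asynchronous V-79 monolayers in sealed containers (95% N2/5% CO2 purge) with drug present. Irradiated at room temperature by linear accelerator, 180 rad/min, 400–2400 rad, for full survival curves by colony formation. SER is the D0 of hypoxic control cells divided by the D0 of hypoxic drug-treated cells. Drug given at maximum nontoxic 2-h concentration, up to 1 mM.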

[2] = Compound evaluated in vitro for the dose required to kill 50% of chinese hamster cells measured by colony formation […]; assay type: functional; conditions: Cricetulus griseus, read-out: ED50 (the source's name)
In short: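 Chinese hamster V-79 cells, about 200 per dish, attached 2 h in MEM + 15% fetal calf serum. Exposed to a range of drug concentrations for 2 h at 37 °C, in air or hypoxia (95% N2/5% CO2 purge, 90 min). Drug then replaced by fresh medium, 6-day incubation, colonies stained with methylene blue and counted. ED50 read from concentration vs. percent survival graphs.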

[3] = Compound evaluated for the partition coefficient (PC); assay type: physicochemical; conditions: octanol/water
In short: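 Octanol/phosphate buffer (0.1 M, pH 7.4) partition, equal volumes, stirred 1 h at room temperature. Nitroimidazole concentration in each phase measured spectrophotometrically.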

[4] = Evaluated for sensitizer enhancement ratio determined by dividing the D0 value from the control radiation survival curve by the […] from the radiation survival curve in the presence at a concentration of 0.05 mM.; assay type: functional; in short: as §1
[5] = Evaluated for sensitizer enhancement ratio determined by dividing the D0 value from the control radiation survival curve by the […] from the radiation survival curve in the presence at a concentration of 1.0 mM.; assay type: functional
In short: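 V-79 Chinese hamster asynchronous monolayers in MEM with 15% fetal calf serum. Cells made hypoxic in sealed containers purged with 95% N2/5% CO2 for 90 min, drug exposure 2 h. Irradiated at room temperature by linear accelerator at 180 rad/min, 400–2400 rad. Colonies counted after 6 days at 37 °C. SER = D0 of hypoxic controls / D0 of hypoxic drug-treated cells.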

[6] = Evaluated for sensitizer enhancement ratio determined by dividing the D0 value from the control radiation survival curve by the […] from the radiation survival curve in the presence at a concentration of 1.0 mM.
[7] = Evaluated for sensitizer enhancement ratio determined by dividing the D0 value from the control radiation survival curve by the […] from the radiation survival curve in the presence at a concentration of 0.1 mM.; assay type: functional; in short: as §1
[8] = Evaluated for sensitizer enhancement ratio determined by dividing the D0 value from the control radiation survival curve by the […] from the radiation survival curve in the presence at a concentration of 0.025 mM.; assay type: functional; in short: as §1
[9] = Evaluated for sensitizer enhancement ratio determined by dividing the D0 value from the control radiation survival curve by the […] from the radiation survival curve in the presence at a concentration of 0.25 mM.; assay type: functional; in short: as §1

Row | PC [3] | SMILES | pEC50 [2] | Ratio [7] | also measured
1 | 19.4 | Cn1cnc(I)c1[N+](=O)[O-] | 3.09 |  | Ratio [1]: 2.4
2 | 10.1 | Cn1cnc([N+](=O)[O-])c1I | 3.85 |  | Ratio [4]: 2.5
3 | 0.04 | O=C(Cn1cnc([N+](=O)[O-])c1I)NCc1ccc[n+]([O-])c1 | < 3.00 |  | Ratio [6]: 1.2
4 | 7.8 | COCC(O)Cn1cnc(I)c1[N+](=O)[O-] (stereo not given) | 3.32 | 1.4 | 
5 | 3.7 | CCOC(=O)Cn1cnc([N+](=O)[O-])c1I | 4.22 |  | Ratio [8]: 1.7
6 | 2.9 | O=C(Cn1cnc([N+](=O)[O-])c1I)NCc1cccnc1 | 3.19 |  | Ratio [9]: 1.5
7 | 8.6 | CCOC(=O)Cn1cnc(I)c1[N+](=O)[O-] | 3.74 | 1.8 | 
8 | 2.6 | COCC(O)Cn1cnc([N+](=O)[O-])c1I (stereo not given) | 3.77 | 1.6 | 
9 | 7.6 | O=C(Cn1cnc(I)c1[N+](=O)[O-])NCc1cccnc1 | 3.74 | 1.7 | 

Row | SMILES | PC [3] | pEC50 [2] | Ratio [7] | also measured
10 | O=[N+]([O-])c1[nH]cnc1I | 1.9 | < 3.00 |  | Ratio [5]: 1.1
